Laboratory results reported in ChEMBL document CHEMBL1125014, “Synthesis and structure-activity relationships of new 9-N-alkyl derivatives of 9(S)-erythromycylamine” (1990).
In brackets after ≈: the same amount, converted by molar mass.

Key:
Format in all cases: functional
[1] = test system: Streptococcus pneumoniae; experiment: MIC value was measured against streptococcus pneumoniae park1
In short: (§1)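 Susceptibility determined by standard agar-dilution method against a panel of bacterial strains.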

[2] = test system: Haemophilus influenzae; experiment: MIC value was measured against haemophilus influenzae CL
[3] = test system: Staphylococcus aureus; experiment: Effective dose against mice infected with Staphylococcus aureus after peroral administration (in vivo); settings: in Mus musculus, po
[4] = test system: Enterococcus faecalis; experiment: MIC value was measured against streptococcus faecalis X66; in short: as §1
[5] = test system: Staphylococcus epidermidis; experiment: microbe, parasite or virus in culture
[6] = test system: Staphylococcus aureus; experiment: MIC value measured against staphylococcus aureus X1
[7] = test system: Streptococcus pyogenes; experiment: Effective dose against mice infected with streptococcus pyogenes after peroral administration (in vivo); settings: in Mus musculus, po
[8] = test system: Streptococcus pyogenes; experiment: MIC value measured against streptococcus pyogenes C203
[9] = test system: Streptococcus pneumoniae; experiment: Effective dose against mice infected with streptococcus pneumoniae after peroral administration (in vivo); settings: in Mus musculus, po
[10] = test system: Enterococcus faecalis; experiment: MIC value was measured against streptococcus faecalis.
[11] = test system: Streptococcus pneumoniae; experiment: MIC value measured against streptococcus pneumoniae Park1
[12] = test system: Bacteria; experiment: MIC value was measured against staphylococcus epidermidis.; in short: as §1
[13] = test system: Bacteria; experiment: MIC value was measured against streptococcus pyogenes.; in short: as §1
[14] = test system: Haemophilus influenzae; experiment: MIC value was measured against haemophilus influenzae.; in short: as §1
[15] = test system: Mus musculus; experiment: ED50 value was measured by po administration against staphylococcus aureus infection in mice (in vivo, in experiment 1)
In short: (§2)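 Infected mice were dosed orally or subcutaneously at 1 and 5 h postinfection, 0.25 mL of antibiotic solution in 10% aqueous ethanol per dose. Tartaric acid was added where needed for solubility. Several dose concentrations were tested to give the ED50.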

[16] = test system: Mus musculus; experiment: ED50 value was measured by sc administration against streptococcus pyogenes infection in mice (in vivo, in experiment 1); in short: as §2
[17] = test system: Mus musculus; experiment: ED50 value was measured by po administration against streptococcus pyogenes infection in mice (in vivo, in experiment 1); in short: as §2
[18] = test system: Mus musculus; experiment: ED50 value was measured by po administration against staphylococcus aureus infection in mice (in vivo, in experiment 2); in short: as §2
[19] = test system: Mus musculus; experiment: ED50 value was measured by sc administration against streptococcus pneumoniae infection in mice (in vivo, in experiment 2); in short: as §2
[20] = test system: Mus musculus; experiment: ED50 value was measured by sc administration against staphylococcus aureus infection in mice (in vivo, in experiment 1); in short: as §2
[21] = test system: Mus musculus; experiment: ED50 value was measured by sc administration against streptococcus pneumoniae infection in mice (in vivo, in experiment 1); in short: as §2
[22] = test system: Mus musculus; experiment: ED50 value was measured by po administration against streptococcus pneumoniae infection in mice (in vivo, in experiment 2); in short: as §2
[23] = test system: Mus musculus; experiment: ED50 value was measured by po administration against streptococcus pneumoniae infection in mice (in vivo, in experiment 1); in short: as §2
[24] = test system: Mus musculus; experiment: ED50 value was measured by sc administration against streptococcus pyogenes infection in mice (in vivo, in experiment 2); in short: as §2
[25] = test system: Mus musculus; experiment: ED50 value was measured by po administration against streptococcus pyogenes infection in mice (in vivo, in experiment 2); in short: as §2
[26] = test system: Mus musculus; experiment: ED50 value was measured by sc administration against staphylococcus aureus infection in mice (in vivo, in experiment 2); in short: as §2

Structure (SMILES)	MIC [1]	MIC [2]	ED50 [3]	MIC [4]	MIC [5]	MIC [6]	ED50 [7]	MIC [8]	ED50 [9]	MIC [10]	MIC [11]	other results
CC[C@H]1OC(=O)[C@H](C)[C@@H](OC2CC(C)(OC)C(O)C(C)O2)[C@H](C)[C@@H](OC2OC(C)CC(N(C)C)C2O)[C@](C)(O)C[C@@H](C)[C@H]2[C@H](C)[C@@H](OCN2Cc2ccccc2)[C@]1(C)O (some centres not stated)	0.06 µg/mL (≈ 0.0717 µM)	4 µg/mL (≈ 4.78 µM)	> 50 mg/kg	0.5 µg/mL (≈ 0.597 µM)	0.5 µg/mL (≈ 0.597 µM)	1 µg/mL (≈ 1.19 µM)	16 mg/kg	0.12 µg/mL (≈ 0.143 µM)	15 mg/kg			
CC[C@H]1OC(=O)[C@H](C)[C@@H](OC2CC(C)(OC)C(O)C(C)O2)[C@H](C)[C@@H](OC2OC(C)CC(N(C)C)C2O)[C@](C)(O)C[C@@H](C)[C@H](NCCCCN)[C@H](C)[C@@H](O)[C@]1(C)O (some centres not stated)		64 µg/mL (≈ 79.4 µM)			4 µg/mL (≈ 4.96 µM)	4 µg/mL (≈ 4.96 µM)		0.12 µg/mL (≈ 0.149 µM)		8 µg/mL (≈ 9.92 µM)	4 µg/mL (≈ 4.96 µM)	
CC[C@H]1OC(=O)[C@H](C)[C@@H](OC2CC(C)(OC)C(O)C(C)O2)[C@H](C)[C@@H](OC2OC(C)CC(N(C)C)C2O)[C@](C)(O)C[C@@H](C)[C@H](N2CCCCC2)[C@H](C)[C@@H](O)[C@]1(C)O (some centres not stated)		2 µg/mL (≈ 2.49 µM)	> 44 mg/kg			16 µg/mL (≈ 19.9 µM)	24 mg/kg		21 mg/kg			MIC [12]: 8 µg/mL (≈ 9.96 µM); MIC [13]: 1 µg/mL (≈ 1.25 µM); MIC [14]: 2 µg/mL (≈ 2.49 µM)
CCCN1CO[C@@H]2[C@@H](C)[C@@H]1[C@H](C)C[C@@](C)(O)[C@H](OC1OC(C)CC(N(C)C)C1O)[C@@H](C)[C@H](OC1CC(C)(OC)C(O)C(C)O1)[C@@H](C)C(=O)O[C@H](CC)[C@@]2(C)O (some centres not stated)	0.008 µg/mL (≈ 0.0101 µM)	1 µg/mL (≈ 1.27 µM)	7 mg/kg	0.12 µg/mL (≈ 0.152 µM)	0.12 µg/mL (≈ 0.152 µM)	0.25 µg/mL (≈ 0.317 µM)	5 mg/kg	0.008 µg/mL (≈ 0.0101 µM)	5 mg/kg			
CC[C@H]1OC(=O)[C@H](C)[C@@H](OC2CC(C)(OC)C(O)C(C)O2)[C@H](C)[C@@H](OC2OC(C)CC(N(C)C)C2O)[C@](C)(O)C[C@@H](C)[C@H](NCCC2=C(C)CCCC2(C)C)[C@H](C)[C@@H](O)[C@]1(C)O (some centres not stated)		4 µg/mL (≈ 4.52 µM)	> 50 mg/kg	0.12 µg/mL (≈ 0.136 µM)	1 µg/mL (≈ 1.13 µM)	1 µg/mL (≈ 1.13 µM)	> 50 mg/kg	0.5 µg/mL (≈ 0.565 µM)	> 50 mg/kg			
CC[C@H]1OC(=O)[C@H](C)[C@@H](OC2CC(C)(OC)C(O)C(C)O2)[C@H](C)[C@@H](OC2OC(C)CC(N(C)C)C2O)[C@](C)(O)C[C@@H](C)/C(=N\O)[C@H](C)[C@@H](O)[C@]1(C)O (some centres not stated)		0.5 µg/mL (≈ 0.668 µM)			0.06 µg/mL (≈ 0.0801 µM)	0.25 µg/mL (≈ 0.334 µM)		0.008 µg/mL (≈ 0.0107 µM)		0.06 µg/mL (≈ 0.0801 µM)	0.008 µg/mL (≈ 0.0107 µM)	
CC[C@H]1OC(=O)[C@H](C)[C@@H](OC2CC(C)(OC)C(O)C(C)O2)[C@H](C)[C@@H](OC2OC(C)CC(N(C)C)C2O)[C@](C)(O)C[C@@H](C)[C@H](NCCOC)[C@H](C)[C@@H](O)[C@]1(C)O (some centres not stated)		1 µg/mL (≈ 1.26 µM)	35 mg/kg		0.25 µg/mL (≈ 0.315 µM)	0.5 µg/mL (≈ 0.63 µM)	16 mg/kg	0.12 µg/mL (≈ 0.151 µM)	19 mg/kg		0.015 µg/mL (≈ 0.0189 µM)	ED50 [15]: 44 mg/kg; ED50 [16]: 1.7 mg/kg; ED50 [17]: 16 mg/kg; ED50 [18]: 35 mg/kg; ED50 [19]: 3.3 mg/kg; ED50 [20]: 2 mg/kg; ED50 [21]: 2 mg/kg; ED50 [22]: 19 mg/kg; MIC [14]: 1 µg/mL (≈ 1.26 µM); ED50 [23]: 25 mg/kg; ED50 [24]: 2.1 mg/kg; ED50 [25]: 16 mg/kg; ED50 [26]: 2.5 mg/kg
CC[C@H]1OC(=O)[C@H](C)[C@@H](OC2CC(C)(OC)C(O)C(C)O2)[C@H](C)[C@@H](OC2OC(C)CC(N(C)C)C2O)[C@](C)(O)C[C@@H](C)[C@H](NCCCc2ccccc2)[C@H](C)[C@@H](O)[C@]1(C)O (some centres not stated)	0.015 µg/mL (≈ 0.0176 µM)	2 µg/mL (≈ 2.34 µM)	37 mg/kg	0.06 µg/mL (≈ 0.0703 µM)	0.5 µg/mL (≈ 0.586 µM)	1 µg/mL (≈ 1.17 µM)	14 mg/kg	0.015 µg/mL (≈ 0.0176 µM)	17 mg/kg			
CC[C@H]1OC(=O)[C@H](C)[C@@H](OC2CC(C)(OC)C(O)C(C)O2)[C@H](C)[C@@H](OC2OC(C)CC(N(C)C)C2O)[C@](C)(O)C[C@@H](C)/C(=N\O)[C@H](C)[C@@H](O)[C@H]1C (some centres not stated)		1 µg/mL (≈ 1.36 µM)			0.25 µg/mL (≈ 0.341 µM)	0.5 µg/mL (≈ 0.682 µM)		0.015 µg/mL (≈ 0.0205 µM)		1 µg/mL (≈ 1.36 µM)	0.008 µg/mL (≈ 0.0109 µM)	
CC[C@H]1OC(=O)[C@H](C)[C@@H](OC2CC(C)(OC)C(O)C(C)O2)[C@H](C)[C@@H](OC2OC(C)CC(N(C)C)C2O)[C@](C)(O)C[C@@H](C)[C@@H](N)[C@H](C)[C@@H](O)[C@H]1C (some centres not stated)		16 µg/mL (≈ 22.3 µM)			1 µg/mL (≈ 1.39 µM)	2 µg/mL (≈ 2.78 µM)		0.25 µg/mL (≈ 0.348 µM)		1 µg/mL (≈ 1.39 µM)		
